Series [1] can be described thus: Stability in human liver microsomes assessed as clearance at 1 uM pre-incubated for 5 mins followed by NADPH addition and measured after 5 to 30 mins post NADPH addition by LC/MS/MS method. The series is classed as ADME. The following applies: read-out: CLH. An outline of the steps:
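Human liver microsomes (0.5 mg/mL) preincubated with 1 µM compound for 5 min at 37 °C in 0.1 M phosphate pH 7.4 with 1 mmol EDTA and 5 mmol MgCl2. Started with 1 mmol NADPH; sampled at 0, 5, 10 and 30 min. Quenched with equal volume of cold acetonitrile, vortexed, and centrifuged at 10,000 × g.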

Series [2] concerns the target T1, CYP3A4 (Homo sapiens, UniProt P08684). The series can be described thus: Inhibition of CYP3A4 in human liver microsomes at 10 uM using midazolam substrate preincubated for 5 mins before NADPH addition and measured after 20 mins post NADPH addition. The class given is ADME. The following applies: probe midazolam. An outline of the steps: (§1)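 Human liver microsomes 0.2 mg/mL, 1 mmol NADPH, 100 mmol phosphate pH 7.4, probe cocktail (10 μM midazolam, 100 μM testosterone, 10 μM dextromethorphan, 20 μM diclofenac, 100 μM phenacetin, 100 μM mephenytoin), test compound 10 μM or PBS; organic solvent <1%. 5 min preincubation at 37 °C, NADPH-generating system start, 20 min reaction; inhibition from metabolite formation relative to PBS.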
For orientation: Microsomes from liver hold many membrane-bound enzymes, among them those of drug oxidation.

The target in series [3] is CYP2D6 (Homo sapiens, UniProt P10635). The series can be described thus: Inhibition of CYP2D6 in human liver microsomes at 10 uM using dextromethorphan substrate preincubated for 5 mins before NADPH addition and measured after 20 mins post NADPH addition. The class given is ADME. The following applies: liver microsomes, probe dextromethorphan. An outline of the steps:
as §1

Series [4] can be described thus: Growth inhibition of human MM1S cells after 72 hrs by CellTiter-Glo luminescent cell viability assay. Conditions: MM1.S. (In ATP-based viability assays light output follows the ATP content of the culture.)
The subject of series [5] is HT-29. Briefly: Growth inhibition of human HT-29 cells after 72 hrs by SRB assay. The series is classed as functional, cell-based. The following applies: HT-29, 72 h. In short, it runs like this: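 HT-29 cells are grown in McCoy's 5A with 10% FBS at 37 °C, 5% CO2. DMSO stocks (0.01 mol/L) are diluted in normal saline just before use. Cells are treated in triplicate with gradient concentrations for 72 h at 37 °C.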
(In SRB staining, fixed cells bind dye roughly in proportion to their protein.)

The target in series [6] is T1, CYP3A4. Briefly: Inhibition of CYP3A4 in human liver microsomes at 10 uM preincubated for 5 mins before NADPH addition and measured after 20 mins post NADPH addition. The class given is ADME.
Series [7] addresses Bromodomain-containing protein 4 (Homo sapiens, UniProt O60885). The series can be described thus: Inhibition of BRD4(1) (unknown origin) incubated for 4 hrs by (+)-JQ1 fluorescent ligand based fluorescence anisotrophy.
Series [8] concerns the target Cytochrome P450 2D6 (Homo sapiens, UniProt P10635). Briefly: Time dependent inhibition of CYP2D6 in human liver microsomes at 10 uM using dextromethorphan substrate preincubated for 5 mins before NADPH addition and measured after 20 mins post NADPH addition. The series is classed as ADME.
Series [9] has as its target Cytochrome P450 3A4 (Homo sapiens, UniProt P08684). Briefly: Time dependent inhibition of CYP3A4 in human liver microsomes at 10 uM using midazolam substrate preincubated for 5 mins before NADPH addition and measured after 20 mins post NADPH addition. The series is classed as ADME.
For series [10], the target named is CYP2C9 (Homo sapiens, UniProt P11712). The series can be described thus: (§2) Inhibition of CYP2C9 in human liver microsomes at 10 uM using diclofenac substrate preincubated for 5 mins before NADPH addition and measured after 20 mins post NADPH addition. Conditions: liver microsomes, probe diclofenac; call rule not given here. The class given is ADME. An outline of the steps: as §1
Sequence of CYP2C9 (P11712 whole entry): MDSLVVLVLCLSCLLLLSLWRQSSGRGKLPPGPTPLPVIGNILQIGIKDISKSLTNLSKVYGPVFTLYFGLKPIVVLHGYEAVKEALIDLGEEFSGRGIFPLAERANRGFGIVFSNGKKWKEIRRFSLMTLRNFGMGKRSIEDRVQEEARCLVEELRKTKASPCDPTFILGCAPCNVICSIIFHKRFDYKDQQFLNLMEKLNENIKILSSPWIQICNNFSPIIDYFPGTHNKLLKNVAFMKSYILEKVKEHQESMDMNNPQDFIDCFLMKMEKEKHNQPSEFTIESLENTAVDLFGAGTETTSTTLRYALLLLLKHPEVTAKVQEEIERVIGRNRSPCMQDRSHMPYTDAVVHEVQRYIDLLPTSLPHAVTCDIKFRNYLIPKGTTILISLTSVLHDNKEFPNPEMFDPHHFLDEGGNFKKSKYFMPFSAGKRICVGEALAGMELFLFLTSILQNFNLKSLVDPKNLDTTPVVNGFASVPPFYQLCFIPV
Series [11] deals with CYP2C19 (Homo sapiens, UniProt P33261). Briefly: Inhibition of CYP2C19 in human liver microsomes at 10 uM using mephenytoin substrate preincubated for 5 mins before NADPH addition and measured after 20 mins post NADPH addition. The class given is ADME. The following applies: probe mephenytoin. An outline of the steps:
as §1

The target of series [12] is Cytochrome P450 2C19 (Homo sapiens, UniProt P33261). Briefly: Time dependent inhibition of CYP2C19 in human liver microsomes at 10 uM using mephenytoin substrate preincubated for 5 mins before NADPH addition and measured after 20 mins post NADPH addition. The series is classed as ADME.
Sequence of Cytochrome P450 2C19 (P33261 whole entry): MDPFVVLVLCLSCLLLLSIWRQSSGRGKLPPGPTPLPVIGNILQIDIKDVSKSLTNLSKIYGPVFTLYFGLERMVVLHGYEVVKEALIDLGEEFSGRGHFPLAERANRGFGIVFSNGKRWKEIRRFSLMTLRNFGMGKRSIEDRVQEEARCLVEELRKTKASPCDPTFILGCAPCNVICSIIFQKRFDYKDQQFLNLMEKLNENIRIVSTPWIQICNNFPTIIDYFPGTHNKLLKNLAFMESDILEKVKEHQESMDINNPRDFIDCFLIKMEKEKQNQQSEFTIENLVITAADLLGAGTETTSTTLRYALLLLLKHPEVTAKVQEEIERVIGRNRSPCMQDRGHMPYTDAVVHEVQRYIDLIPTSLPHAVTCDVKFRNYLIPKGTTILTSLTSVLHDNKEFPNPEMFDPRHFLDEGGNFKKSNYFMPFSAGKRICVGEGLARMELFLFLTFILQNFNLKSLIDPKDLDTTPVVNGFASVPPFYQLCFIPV
The target of series [13] is T2, Cytochrome P450 2C9 (Homo sapiens, UniProt P11712). Briefly: Time dependent inhibition of CYP2C9 in human liver microsomes at 10 uM using diclofenac substrate preincubated for 5 mins before NADPH addition and measured after 20 mins post NADPH addition. The class given is ADME.
T2 sequence (P11712 whole entry): as the sequence (P11712 whole entry) above
In series [14] the target is T3, CYP1A2 (Homo sapiens, UniProt P05177).
T3 sequence (P05177 whole entry): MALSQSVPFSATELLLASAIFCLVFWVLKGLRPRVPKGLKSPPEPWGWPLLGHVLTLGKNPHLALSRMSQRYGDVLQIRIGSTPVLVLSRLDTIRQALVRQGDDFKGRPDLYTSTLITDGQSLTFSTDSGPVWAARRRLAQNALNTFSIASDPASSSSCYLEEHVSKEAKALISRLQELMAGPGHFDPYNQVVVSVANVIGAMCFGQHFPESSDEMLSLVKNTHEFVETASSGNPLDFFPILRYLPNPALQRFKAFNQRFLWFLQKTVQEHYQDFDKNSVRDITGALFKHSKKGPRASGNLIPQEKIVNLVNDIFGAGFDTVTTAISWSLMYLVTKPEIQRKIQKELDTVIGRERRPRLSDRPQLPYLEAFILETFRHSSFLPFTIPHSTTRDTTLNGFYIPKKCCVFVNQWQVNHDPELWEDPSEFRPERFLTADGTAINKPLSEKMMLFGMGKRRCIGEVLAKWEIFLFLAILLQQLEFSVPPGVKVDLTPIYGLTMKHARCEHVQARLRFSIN
Briefly: Inhibition of CYP1A2 in human liver microsomes at 10 uM using phenacetin substrate preincubated for 5 mins before NADPH addition and measured after 20 mins post NADPH addition. The class given is ADME. The following applies: probe phenacetin. In short, it runs like this:
as §1

For series [15], the target named is T4, Cytochrome P450 1A2 (Homo sapiens, UniProt P05177).
T4 sequence (P05177 whole entry): T3 sequence (P05177 whole entry)
Briefly: Time dependent inhibition of CYP1A2 in human liver microsomes at 10 uM using phenacetin substrate preincubated for 5 mins before NADPH addition and measured after 20 mins post NADPH addition. The series is classed as ADME.

Series [16] deals with MV4-11. The series can be described thus: Growth inhibition of human MV4-11 cells after 72 hrs by CellTiter-Glo luminescent cell viability assay. Conditions: MV4-11, 72 h.
The target of series [17] is T2, Cytochrome P450 2C9. The description is as §2. The class given is ADME. The following applies: microsomes, 20 min, 10 µM. In short, it runs like this:
as §1

The structures appear in SMILES notation.

What is called inhibition is how much of the control response was suppressed. Broadly, the IC50 is the concentration that inhibits the measured activity by half.

Sequence of Cytochrome P450 3A4 (P08684 whole entry): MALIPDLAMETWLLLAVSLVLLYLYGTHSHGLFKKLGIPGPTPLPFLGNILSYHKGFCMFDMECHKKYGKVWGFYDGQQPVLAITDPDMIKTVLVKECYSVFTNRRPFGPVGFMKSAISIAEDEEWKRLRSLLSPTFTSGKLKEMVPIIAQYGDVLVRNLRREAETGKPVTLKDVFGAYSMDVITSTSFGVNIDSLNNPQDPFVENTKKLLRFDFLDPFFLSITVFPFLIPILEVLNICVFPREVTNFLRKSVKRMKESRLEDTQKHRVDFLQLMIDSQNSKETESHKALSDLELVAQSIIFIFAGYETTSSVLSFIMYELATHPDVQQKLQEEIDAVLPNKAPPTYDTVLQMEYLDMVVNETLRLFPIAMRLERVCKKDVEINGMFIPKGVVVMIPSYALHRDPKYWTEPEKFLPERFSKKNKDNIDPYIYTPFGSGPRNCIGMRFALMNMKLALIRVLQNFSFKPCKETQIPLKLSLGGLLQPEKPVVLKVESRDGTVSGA
T1 sequence (P08684 whole entry): as above
Sequence of Cytochrome P450 2D6 (P10635 whole entry): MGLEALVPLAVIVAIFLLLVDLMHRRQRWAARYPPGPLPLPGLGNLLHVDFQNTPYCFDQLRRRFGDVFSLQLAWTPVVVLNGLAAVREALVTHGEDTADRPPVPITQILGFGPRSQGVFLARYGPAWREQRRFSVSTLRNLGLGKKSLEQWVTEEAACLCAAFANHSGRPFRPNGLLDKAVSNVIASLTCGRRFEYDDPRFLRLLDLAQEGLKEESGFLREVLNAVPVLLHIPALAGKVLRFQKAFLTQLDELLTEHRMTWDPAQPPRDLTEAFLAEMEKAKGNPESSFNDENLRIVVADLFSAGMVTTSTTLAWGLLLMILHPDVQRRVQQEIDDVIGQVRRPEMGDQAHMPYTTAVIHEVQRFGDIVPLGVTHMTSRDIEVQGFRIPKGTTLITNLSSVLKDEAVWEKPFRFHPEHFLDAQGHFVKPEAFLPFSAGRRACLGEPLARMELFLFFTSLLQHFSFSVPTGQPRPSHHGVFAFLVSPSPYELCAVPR
Sequence of CYP2D6 (P10635 whole entry): as above
Sequence of CYP2C19 (P33261 whole entry): as the sequence (P33261 whole entry) above

For the molecule `O=C(Nc1cc(-c2csc(=O)[nH]2)cc(S(=O)(=O)NC2CCCC2)c1)c1cccs1`, the microsomal CLint at 1 µM in [1] was found to be 64 µL/min/mg. The inhibition at 20 min, 10 µM was 17% in [2]; 44% in series [3]; 34% in series [6]; 57% in series [10]; 46% in [11]; 45% in [14]. For the same molecule, the concentration for half-maximal inhibition (IC50) in series [4] came out at 3300 nM; in series [5], 25200 nM; in series [7], 110 nM; in series [16], 272 nM. Moreover, the TDI entry in series [8], in [9], in [12], in [13] and in series [15] was “Not Active” each time.
With `COc1cc2c(cc1-c1c(C)noc1C)ncc1[nH]c(=O)n([C@H](C)c3ccccn3)c12`, the inhibition at 20 min, 10 µM in series [2] was 21%; in [3], 18%; in [6], 22%; in series [10] it was 33%; in series [11] it was 19%; in [14], 18%. Besides, the IC50 in series [4] was 299 nM; in series [5], 945 nM; in series [16], 119 nM. Moreover, the TDI entry in [8], in series [9], in [12], in [13] and in series [15] was “Not Active” in each case.
With `CNc1cc(-c2csc(=O)[nH]2)cc(S(=O)(=O)NC2CCCC2)c1C`, in series [1], the microsomal CLint at 1 µM amounted to 174 µL/min/mg. Besides, the inhibition at 20 min, 10 µM was found to be 41% in series [2]; 36% in [3]; 47% in series [6]; 17% in [11]; 37% in series [14]. Further, the IC50 in series [4] is 505 nM; in series [5], 850 nM; in [7], 250 nM; in series [16], 198 nM. In addition, the TDI entry in series [8], in series [9], in series [12], in series [13] and in series [15] was “Not Active” throughout. In addition, the “inhibition (INH)” value in series [17] is “Not Active”.

These data come from ChEMBL document CHEMBL3407418, “Fragment-based drug discovery of 2-thiazolidinones as BRD4 inhibitors: 2. Structure-based optimization” (J Med Chem, 2015).
